Experimental data collected from several papers.
Lines come from different studies, so protocols differ.
DPP4: Dipeptidyl peptidase 4 (DPP4, Homo sapiens, UniProt P27487)
SLC22A13: SLC22A13 (Homo sapiens, UniProt Q9Y226)
CYP2C9: Cytochrome P450 2C9 (CYP2C9, Homo sapiens, UniProt P11712)

Cn1c(=O)cc(N2CCC(N)CC2)n(Cc2nc3ccccc3c(=O)n2-c2cccc(C(F)(F)F)c2)c1=O
IC50 (DPP4; enzyme activity, inhibitor): 58.1 µM

Nc1ncnc2c1ncn2[C@@H]1O[C@H](CO)[C@@H](O)[C@H]1O
IC50 (SLC22A13; transporter uptake, inhibitor, radiometric; oocytes): > 5000 µM

CC1(CN)CCN(c2cnc3c(Sc4ccncc4Cl)n[nH]c3n2)CC1
IC50 (Tyrosine-protein phosphatase non-receptor type 6 (PTPN6, Homo sapiens, UniProt P29350); enzyme activity, inhibitor): > 100 µM

CCCCNC(=O)N[C@H]1CSCc2cc(CSCCNC(=O)CN3CCN(CC(=O)O)CCN(CC(=O)O)CC3)cc(c2)CSC[C@@H](C(=O)O)NC(=O)[C@H](Cc2ccccc2)NC(=O)[C@H](CCC(N)=O)NC(=O)[C@H]([C@@H](C)O)NC(=O)[C@@H]2CCCN2C(=O)[C@@H]2CCCN2C1=O
IC50 (Prolyl endopeptidase FAP (FAP, Homo sapiens, UniProt Q12884); ligand displacement, radioligand): 0.0317 µM

Cc1ccc(-n2c(Cn3c(N4CCC(N)CC4)cc(=O)n(C)c3=O)nc3ccccc3c2=O)cc1
IC50 (DPP4; enzyme activity, inhibitor): > 100 µM

CC[C@@](N)(c1cnc(C(F)(F)F)c(Cl)c1)c1c2ncn(C3CC3)c(=O)c2nn1C
IC50 (Cytochrome P450 2C8 (CYP2C8, Homo sapiens, UniProt P10632); enzyme activity, inhibitor; human, liver microsomes; pH 7.4): > 20 µM

N#C[C@@]12C[C@@H]1[C@@H](n1cnc3c(N[C@@H](C4CCC4)C4CC4)nc(I)nc31)[C@H](O)[C@@H]2O
IC50 (CYP2C9; enzyme activity, inhibitor): 8.64 µM

Cn1nc2c(=O)n(C3CC3)ccc2c1[C@](O)(c1cnc(C(F)(F)F)c(Cl)c1)C(F)(F)F
IC50 (CYP2C9; enzyme activity, inhibitor; human, liver microsomes; pH 7.4): > 20 µM

CN(C)c1ncnc2c1ncn2[C@@H]1O[C@H](CCl)[C@@H](NC(=O)[C@@H](CSC(c2ccccc2)c2ccccc2)NC(=O)OC(C)(C)C)[C@H]1O
IC50 (Aminopeptidase N (ANPEP, Homo sapiens, UniProt P15144); enzyme activity, inhibitor, fluorescence): > 100 µM

Cn1c(=O)cc(N2CCC(N)CC2)n(Cc2nc3ccccc3c(=O)n2-c2ccccc2)c1=O
IC50 (DPP4; enzyme activity, inhibitor): > 100 µM

CC(=O)N[C@H]1Cc2ccc(cc2)OC/C=C/C[C@@H](C(=O)N[C@@H](CCCNC(=N)N)C(=O)c2nc3ccccc3s2)NC(=O)[C@H](CC(C)C)NC1=O
IC50 (Hepatocyte growth factor activator serine protease (Homo sapiens, UniProt Q04756); enzyme activity, inhibitor, fluorescence; with preincubation): 0.053 µM

Cn1c(=O)cc(N2CCC(N)CC2)n(Cc2nc3ccccc3c(=O)n2-c2ccc(F)cc2)c1=O
IC50 (DPP4; enzyme activity, inhibitor): 63.4 µM

Cn1c(=O)c2c(ncn2C)n(C)c1=O
IC50 (SLC22A13; transporter uptake, inhibitor, radiometric; oocytes): > 2000 µM

Cn1c(=O)cc(N2CCC(N)CC2)n(Cc2nc3ccc(Br)cc3c(=O)n2-c2ccc(F)cc2)c1=O
IC50 (DPP4; enzyme activity, inhibitor): 44.4 µM

COc1cc(O)c2c(c1)C(=O)c1cc(C)cc(O)c1C2=O
IC50 (CYP2C9; enzyme activity, inhibitor; human, liver microsomes; pH 7.4): 7.44 µM
